Source: ChEMBL document CHEMBL3098068 (Eur J Med Chem, 2014)

Key:
[1] = target: Aldo-keto reductase family 1 member B1 (Rattus norvegicus) (UniProt P07943); test: Inhibition of rat kidney NADPH-dependent aldose reductase assessed as DL-glyceraldehyde conversion to glycerol at 1 uM preincubated for 20 mins followed by NADPH addition measured after 5 mins by UV-Visible spectrophotometric analysis relative to control
Outline: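 Enzyme source: supernatant of rat kidney homogenized in ice-cold 50 mM potassium phosphate pH 7.4, centrifuged 12,000 rpm 30 min, stored at -80 °C. Assay mix: 0.1 M potassium phosphate pH 6.2, DL-glyceraldehyde, lithium sulphate, mercaptoethanol. Compound (1 µM in DMSO) preincubated with enzyme 20 min at 37 °C. Blank without NADPH incubated 5 min at 37 °C. NADPH added to start. A340 decrease read. %inhibition = 100-[T/C]×100.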

[2] = target: Aldo-keto reductase family 1 member B1 (Rattus norvegicus) (UniProt P07943); test: (§1) Inhibition of rat kidney NADPH-dependent aldose reductase assessed as DL-glyceraldehyde conversion to glycerol preincubated for 20 mins followed by NADPH addition measured after 5 mins by UV-Visible spectrophotometric analysis
[3] = target: Aldo-keto reductase family 1 member B1 (Rattus norvegicus, UniProt P07943); test: as §1

inhibition [1] [%] | inhibition [2] | IC50 [3] [nM] | SMILES
< 50 | – | – | N#CC(=C\c1ccc(Cl)cc1)/C=C1\SC(=S)NC1=O
< 50 | – | – | COc1ccc(/C=C(C#N)/C=C2\SC(=S)N(c3ccc(C(=O)O)cc3)C2=O)cc1
< 50 | – | – | N#CC(=C\c1cccc2ccccc12)/C=C1\SC(=S)NC1=O
< 50 | – | – | N#CC(=C\c1cccc2ccccc12)/C=C1\SC(=S)N(CC(=O)O)C1=O
< 50 | – | – | N#CC(=C\c1cccs1)/C=C1\SC(=S)N(CC(=O)O)C1=O
< 50 | – | – | N#CC(=C\c1ccc(Br)cc1)/C=C1\SC(=S)NC1=O
< 50 | – | – | N#CC(=C\c1ccccc1)/C=C1\SC(=S)N(c2ccc(CC(=O)O)cc2)C1=O
> 50 | Dose-dependent effect | 220 | N#CC(=C\c1ccccc1)/C=C1\SC(=S)N(c2ccc(C(=O)O)cc2)C1=O
< 50 | – | – | N#CC(=C\c1ccco1)/C=C1\SC(=S)N(c2ccc(C(=O)O)cc2)C1=O
> 50 | Dose-dependent effect | 860 | N#CC(=C\c1cccs1)/C=C1\SC(=S)NC1=O
< 50 | – | – | N#CC(=C\c1ccc(C(F)(F)F)cc1)/C=C1\SC(=S)N(CC(=O)O)C1=O
< 50 | – | – | CC(C)c1ccc(/C=C(C#N)/C=C2\SC(=S)N(CC(=O)O)C2=O)cc1
< 50 | – | – | N#CC(=C\c1ccc(F)cc1)/C=C1\SC(=S)N(CC(=O)O)C1=O
< 50 | – | – | COc1ccc(/C=C(C#N)/C=C2\SC(=S)N(CC(=O)O)C2=O)cc1
< 50 | – | – | CCc1ccc(/C=C(C#N)/C=C2\SC(=S)N(c3ccc(CC(=O)O)cc3)C2=O)cc1
< 50 | – | – | N#CC(=C\c1ccc(F)cc1)/C=C1\SC(=S)N(c2ccc(C(=O)O)cc2)C1=O
< 50 | – | – | CC(C)c1ccc(/C=C(C#N)/C=C2\SC(=S)NC2=O)cc1
> 50 | Dose-dependent effect | 670 | N#CC(=C\c1ccco1)/C=C1\SC(=S)N(CC(=O)O)C1=O
< 50 | – | – | N#CC(=C\c1ccc(Cl)cc1)/C=C1\SC(=S)N(CC(=O)O)C1=O
< 50 | – | – | N#CC(=C\c1ccc(F)cc1)/C=C1\SC(=S)NC1=O

inhibition [1] [%] | inhibition [2] | IC50 [3] [nM] | SMILES
< 50 | – | – | Cc1ccc(/C=C(C#N)/C=C2\SC(=S)N(c3ccc(CC(=O)O)cc3)C2=O)cc1
< 50 | – | – | CCc1ccc(/C=C(C#N)/C=C2\SC(=S)N(CC(=O)O)C2=O)cc1
< 50 | – | – | N#CC(=C\c1cccs1)/C=C1\SC(=S)N(c2ccc(C(=O)O)cc2)C1=O
> 50 | Dose-dependent effect | 690 | Cc1ccc(/C=C(C#N)/C=C2\SC(=S)NC2=O)cc1
< 50 | – | – | N#CC(=C\c1ccc(Cl)cc1)/C=C1\SC(=S)N(c2ccc(C(=O)O)cc2)C1=O
< 50 | – | – | Cc1ccc(/C=C(C#N)/C=C2\SC(=S)N(c3ccc(C(=O)O)cc3)C2=O)cc1
< 50 | – | – | N#CC(=C\c1ccco1)/C=C1\SC(=S)NC1=O
< 50 | – | – | N#CC(=C\c1cccc2ccccc12)/C=C1\SC(=S)N(c2ccc(C(=O)O)cc2)C1=O
< 50 | – | – | N#CC(=C\c1ccc(Br)cc1)/C=C1\SC(=S)N(CC(=O)O)C1=O
< 50 | – | – | N#CC(=C\c1ccccc1)/C=C1\SC(=S)NC1=O
< 50 | – | – | CC(C)c1ccc(/C=C(C#N)/C=C2\SC(=S)N(c3ccc(C(=O)O)cc3)C2=O)cc1
> 50 | Dose-dependent effect | 750 | N#CC(=C\c1ccccc1)/C=C1\SC(=S)N(CC(=O)O)C1=O
< 50 | – | – | CC(C)c1ccc(/C=C(C#N)/C=C2\SC(=S)N(c3ccc(CC(=O)O)cc3)C2=O)cc1
< 50 | – | – | CCc1ccc(/C=C(C#N)/C=C2\SC(=S)N(c3ccc(C(=O)O)cc3)C2=O)cc1
< 50 | – | – | N#CC(=C\c1ccc(Br)cc1)/C=C1\SC(=S)N(c2ccc(C(=O)O)cc2)C1=O
< 50 | – | – | COc1ccc(/C=C(C#N)/C=C2\SC(=S)NC2=O)cc1
< 50 | – | – | Cc1ccc(/C=C(C#N)/C=C2\SC(=S)N(CC(=O)O)C2=O)cc1
< 50 | – | – | CCc1ccc(/C=C(C#N)/C=C2\SC(=S)NC2=O)cc1
< 50 | – | – | COc1ccc(/C=C(C#N)/C=C2\SC(=S)N(c3ccc(CC(=O)O)cc3)C2=O)cc1
